Test results published in PubChem BioAssay.
The source made the active and inactive calls. Cut-off read from the data, not from the text of the source, unless noted: active = inhibition above about 31%; inactive = the rest.

How the values were obtained:
[1] = HUVEC growth inhibition – cell-based, human, primary screen (AID 575;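 active = viability at or below 30% in both replicate assays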;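 note: 100% = median of untreated cell wells with 0.1% DMSO on each plate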); conditions: HUVEC proliferation, CellTiter-Glo luminescence, 72 h; at 10 µM; stronger effect = lower value
How it was run: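 Assay system: Primary human umbilical vein endothelial cells | Quantity: 1250 cells per well | Medium: Supplemented EBM, 2% fetal bovine serum | Detection: CellTiter-Glo luminescence measuring cellular ATP | Read-out: % viability vs DMSO wells | Plate: Collagen-coated 384-well format | Times: 72 h exposure, 37 °C, 5% CO2, 30 min RT equilibration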

[2] = H69AR cell proliferation blockers – human, duplicate replicates, primary screen (AID 580;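 active = viability at or under a set limit in both replicates, limit being median viability minus 3 SD, cut at about 48% in these data, passing the limit was not always enough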;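 note: 100% = mean luminescence of untreated wells and 0% = no signal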); conditions: H69AR lung tumor cells viability, ATP luminescence, 72 h; at 10 µM; stronger effect = lower value
[3] = MRP1 drug-resistance reversers in H69AR cells – cell-based, doxorubicin co-treatment, pilot screen (AID 601;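 active = viability loss from added drug above about 55%, and viability with drug at most 40%, in both replicates, limit read from the data, passing the limit was not always enough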); conditions: CellTiter-Glo, 72 h, at 10 µM; for differential viability (reversal): stronger effect = higher value
[4] = yeast transport mutant growth inhibition pilot in 384-well plates, post-Golgi transport modulator project (AID 636); conditions: absorbance 615 nm, about 18 h, stronger effect = higher value
[5] = growth suppression of yeast trafficking mutant, preliminary HTS, modulators of trafficking downstream of Golgi apparatus project, 1536-format plate, OD 615 nm (AID 637; in the data active = inhibition above about 30%); conditions: yeast transport mutant growth, absorbance 615 nm, 18 h; stronger effect = higher value
[6] = H69AR cells + 2 uM doxorubicin, measured here: viability with 2 uM doxorubicin, stronger effect = lower value
[7] = H69AR cells, compound alone cytotoxicity

Row | SMILES | viability [1] | viability [2] | differential viability (reversal) ([3]; H69AR cells + 2 uM doxorubicin) | viability [3, 6] [%] | viability [3, 7] [%] | inhibition [4] | inhibition [5]
1 | O=c1nc(N2CCCC2)nc(Nc2ccccc2)[nH]1 | 100% (inactive) | 83.7% (inactive) | -3.31% (inactive) | 87 | 83.7 | -2.47% (inactive) | -4.92% (inactive)
2 | C=CCn1c(Br)nc2c1c(=O)[nH]c(=O)n2C | 97.7% (inactive) | 85.1% (inactive) | 6.37% (inactive) | 78.7 | 85.1 | -6.93% (inactive) | 3.33% (inactive)
3 | O=C(Nc1ccccc1C(=O)N1CCOCC1)C1CCC(=O)N1C1CCCC1 (stereo not drawn) | 108% (inactive) | 95% (inactive) | -0.755% (inactive) | 95.7 | 95 | -8.8% (inactive) | -3.97% (inactive)
4 | Cc1ccc(Nc2cc(C)nc3nnnn23)cc1 | 78.5% (inactive) | 93.4% (inactive) | 8.3% (inactive) | 85.1 | 93.4 | -5.06% (inactive) | -2.06% (inactive)
5 | Cc1cc(C(=O)Nc2cccc(O)c2)c(C)o1 | 87.1% (inactive) | 90% (inactive) | 3.61% (inactive) | 86.4 | 90 | -4.55% (inactive) | 3.17% (inactive)
6 | CCOc1ccccc1C(=O)NCCCn1ccnc1 | 95.3% (inactive) | 91.9% (inactive) | 4.38% (inactive) | 87.5 | 91.9 | -4.42% (inactive) | 2.7% (inactive)
7 | Nc1nc(NCc2ccco2)nn1-c1ccccc1 | 98% (inactive) | 96.7% (inactive) | 15.7% (inactive) | 80.9 | 96.7 | -7.07% (inactive) | 6.03% (inactive)
8 | O=C(CSc1nc2ccccc2o1)N1CCN(c2ccc(Cl)cc2)CC1 | 92.6% (inactive) | 87.4% (inactive) | 1.47% (inactive) | 85.9 | 87.4 | -1.56% (inactive) | 6.35% (inactive)
9 | COc1ccc(Cc2nc3ccc(S(N)(=O)=O)cc3[nH]2)cc1OC | 106% (inactive) | 99.9% (inactive) | 14.6% (inactive) | 85.4 | 99.9 | -2.86% (inactive) | 0.63% (inactive)
10 | Nc1nc(Nc2cccc3ccccc23)nc(C2CCCC2=O)n1 (stereo not drawn) | 89.7% (inactive) | 18% (active) | 0.545% (inactive) | 17.5 | 18 | -4.46% (inactive) | 3.45% (inactive)
11 | CCN(CC)c1ccc2c(c1)C(=O)N(C)C2=O | 71.6% (inactive) | 84.6% (inactive) | 2.22% (inactive) | 82.4 | 84.6 | -0.66% (inactive) | 1.9% (inactive)
12 | O=C(Nc1ccc(N2CCOCC2)cc1)C1CC1 | 109% (inactive) | 97.1% (inactive) | 8.07% (inactive) | 89 | 97.1 | -5.33% (inactive) | 3.49% (inactive)
13 | CCN(CC)CCN1C(=O)C(O)=C(C(=O)c2cccs2)C1c1ccc(C)o1 (stereo not drawn) | 98.7% (inactive) | 98.6% (inactive) | 5.08% (inactive) | 93.6 | 98.6 | -4.13% (inactive) | -1.11% (inactive)
14 | Cn1c(SCC(=O)Nc2cccc3ccccc23)nc(O)cc1=O | 88.3% (inactive) | 89.7% (inactive) | -5.66% (inactive) | 95.4 | 89.7 | -4.67% (inactive) | -0.79% (inactive)
15 | O=C1C2ON(c3ccccc3)C(c3cccnc3)C2C(=O)N1c1ccccc1 (stereo not drawn) | 104% (inactive) | 89.8% (inactive) | 2.77% (inactive) | 87.1 | 89.8 | -1.45% (inactive) | -10.3% (inactive)
16 | COc1ccc(N2CCN(C(=O)CN3C(=O)C4CC=CCC4C3=O)CC2)cc1 (stereo not drawn) | 99.7% (inactive) | 94.6% (inactive) | 3.03% (inactive) | 91.5 | 94.6 | 2.47% (inactive) | 14.8% (inactive)
17 | CCOC(=O)C1CCN(S(=O)(=O)c2cccc(-c3csc(C)n3)c2)CC1 | 101% (inactive) | 90.4% (inactive) | 5.91% (inactive) | 84.5 | 90.4 | -5.2% (inactive) | 3.81% (inactive)
18 | COCCn1cc(C(=O)NCCCN2CCC(C)CC2)c2c3ccccc3n(C)c2c1=O | 90.7% (inactive) | 88.8% (inactive) | 2.62% (inactive) | 86.2 | 88.8 | -5.97% (inactive) | 1.11% (inactive)
19 | COc1ccc(N2CCN(c3oc(COc4ccccc4)nc3C#N)CC2)cc1 | 84.1% (inactive) | 101% (inactive) | -2.02% (inactive) | 103 | 101 | -5.19% (inactive) | 0.95% (inactive)
20 | CCOC(=O)C1C(=O)OC(C)(C)C1C(C)C(=O)c1ccc(OC)cc1 (stereo not drawn) | 112% (inactive) | 96% (inactive) | 3.24% (inactive) | 92.7 | 96 | -0.39% (inactive) | 18.6% (inactive)

Row | SMILES | viability [1] | viability [2] | differential viability (reversal) ([3]; H69AR cells + 2 uM doxorubicin) | viability [3, 6] [%] | viability [3, 7] [%] | inhibition [4] | inhibition [5]
21 | CCOC(=O)C1CCN(C(=O)Nc2ccc(Cl)cc2Cl)CC1 | 100% (inactive) | 104% (inactive) | 19.9% (inactive) | 84.1 | 104 | -4.61% (inactive) | 3.65% (inactive)
22 | CCC(=O)Nc1ccc(NC(=O)CSc2nnnn2C(C)C)cc1 | 111% (inactive) | 93% (inactive) | 3.14% (inactive) | 89.8 | 93 | -3.82% (inactive) | 4.13% (inactive)
23 | CN(C)S(=O)(=O)n1cnc(-c2ccccc2)c1-c1ccccc1 | 99.8% (inactive) | 98.3% (inactive) | -3.79% (inactive) | 102 | 98.3 | -1.32% (inactive) | -2.86% (inactive)
24 | O=C(Cc1nn[nH]n1)NCCC1=CCCCC1 | 82.8% (inactive) | 95.7% (inactive) | 4.6% (inactive) | 91.1 | 95.7 | -1.04% (inactive) | -4.76% (inactive)
25 | CN(C)c1nc(N)nc(CSc2nnnn2-c2cccc3ccccc23)n1 | 99.9% (inactive) | 70.1% (inactive) | -3.27% (inactive) | 73.4 | 70.1 | -6.58% (inactive) | 4.13% (inactive)
26 | Cn1c(=O)c(=O)n(C)c2cc(S(=O)(=O)N3CCN(c4cccc(C(F)(F)F)c4)CC3)ccc21 | 73% (inactive) | 93.3% (inactive) | -1% (inactive) | 94.3 | 93.3 | 0.4% (inactive) | 3.02% (inactive)
27 | Cc1csc(OCc2ccc(C#N)cc2)n1 | 98.6% (inactive) | 101% (inactive) | 16.2% (inactive) | 85 | 101 | -5.32% (inactive) | 3.97% (inactive)
28 | Cc1ccc(-c2nnnn2CS(=O)(=O)c2ccccc2)cc1 | 86.7% (inactive) | 96.4% (inactive) | 5.26% (inactive) | 91.1 | 96.4 | -2.08% (inactive) | -2.22% (inactive)
29 | CC(=O)Nc1ccc2nc(-c3cccnc3)[nH]c2c1 | 98.6% (inactive) | 80.7% (inactive) | -11.3% (inactive) | 92 | 80.7 | 3.51% (inactive) | 11.1% (inactive)
30 | Cc1cc(C(=O)Nc2cc(C)n(Cc3ccc(Cl)cc3)n2)no1 | 102% (inactive) | 94.5% (inactive) | 2.41% (inactive) | 92.1 | 94.5 | 1.97% (inactive) | -6.51% (inactive)
31 | CC(=O)Nc1ccc(S(=O)(=O)N2CCN(Cc3ccncc3)CC2)cc1 | 90.7% (inactive) | 109% (inactive) | 18.1% (inactive) | 90.5 | 109 | -5.13% (inactive) | 1.59% (inactive)
32 | COC(=O)c1[nH]c2ccc(C)cc2c1NC(=O)CN1CCCc2ccccc21 | 48.2% (inactive) | 67.6% (inactive) | -15.6% (inactive) | 83.2 | 67.6 | -5.73% (inactive) | 0.79% (inactive)
33 | CCOC(=O)CSC1=C(C#N)C(c2ccc(C)cc2)C(C(=O)OC)C(=O)N1 (stereo not drawn) | 81.7% (inactive) | 91.1% (inactive) | 1.55% (inactive) | 89.6 | 91.1 | -1.2% (inactive) | -5.56% (inactive)
34 | COc1ccc(-c2nnc(-c3ccc(N)cc3)o2)cc1 | 95.9% (inactive) | 88.3% (inactive) | -2.75% (inactive) | 91.1 | 88.3 | -4.13% (inactive) | 3.81% (inactive)
35 | CS(=O)(=O)N1CCN(C(=O)c2ccc(-c3ccccc3)cc2)CC1 | 96.7% (inactive) | 96.1% (inactive) | 10.2% (inactive) | 85.9 | 96.1 | -2.99% (inactive) | 8.25% (inactive)
36 | CCOC(=O)C1CCCN(S(=O)(=O)c2cccs2)C1 (stereo not drawn) | 110% (inactive) | 109% (inactive) | 12.7% (inactive) | 96.7 | 109 | 0.66% (inactive) | -6.03% (inactive)
37 | Cc1c(Cc2ccccc2)sc(N)c1C(N)=O | 86.5% (inactive) | 93.5% (inactive) | 2.93% (inactive) | 90.6 | 93.5 | -3.77% (inactive) | 5.71% (inactive)
38 | O=C(O)CCc1ccc(-c2ccccc2)n1CC(=O)O | 88.9% (inactive) | 93% (inactive) | 1.87% (inactive) | 91.1 | 93 | -1.43% (inactive) | 12.5% (inactive)
39 | CCc1cc(-c2[nH]ncc2-c2ccc3c(c2)OCO3)c(O)cc1O | 4.08% (active) | 23.3% (active) | -14.2% (inactive) | 37.5 | 23.3 | 4.94% (inactive) | 27.1% (inactive)
